Measurements from ChEMBL document CHEMBL2321721 (ACS Med Chem Lett, 2013).
One block for each molecule: values may come before it. Activity calls are given as the source filed them. No cut-off for these calls is given here.

Experiments:
[1] = Partition coefficient, log P of the compound; format: physicochemical; conditions: octanol/water
[2] = target: T1, Ribosomal protein S6 kinase alpha-3 (Homo sapiens, UniProt P51812); assay: Inhibition of recombinant RSK2 (unknown origin) expressed in baculovirus infected Sf9 cells assessed as decrease in substrate phosphorylation using GST-fusion protein containing ERalpha-Ser167 sequence-RLASTND as substrate by chemiluminescence analysis
T1 sequence (P51812 whole entry, the tested form may be a part): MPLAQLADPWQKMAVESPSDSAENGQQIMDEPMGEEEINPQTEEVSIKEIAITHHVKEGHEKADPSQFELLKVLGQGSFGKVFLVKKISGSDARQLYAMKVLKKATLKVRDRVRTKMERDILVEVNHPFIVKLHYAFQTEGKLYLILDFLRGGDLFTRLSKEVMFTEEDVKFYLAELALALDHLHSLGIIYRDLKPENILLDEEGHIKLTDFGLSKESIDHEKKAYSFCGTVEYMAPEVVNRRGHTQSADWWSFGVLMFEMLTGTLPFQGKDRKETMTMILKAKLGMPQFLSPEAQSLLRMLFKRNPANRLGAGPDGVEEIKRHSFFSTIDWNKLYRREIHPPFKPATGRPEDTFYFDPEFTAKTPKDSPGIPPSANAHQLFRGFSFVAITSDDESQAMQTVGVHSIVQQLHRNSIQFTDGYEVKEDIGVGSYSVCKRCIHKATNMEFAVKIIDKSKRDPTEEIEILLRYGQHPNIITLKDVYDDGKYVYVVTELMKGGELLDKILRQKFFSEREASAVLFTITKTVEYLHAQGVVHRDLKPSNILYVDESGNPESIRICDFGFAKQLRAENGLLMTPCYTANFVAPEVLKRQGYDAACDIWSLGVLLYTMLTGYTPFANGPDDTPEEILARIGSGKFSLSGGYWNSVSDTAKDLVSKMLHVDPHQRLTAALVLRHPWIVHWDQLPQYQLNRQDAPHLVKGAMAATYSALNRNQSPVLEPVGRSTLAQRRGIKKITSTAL

[3] = target: T1, Ribosomal protein S6 kinase alpha-3; assay: Inhibition of RSK2 in human PMA-stimulated MCF7 cells assessed as decrease in expression of 27kDa protein harboring (Lys/Arg)X(Lys/Arg)XX(pSer/pThr) motif at 25 uM pretreated for 24 hrs prior to PMA addition measured after 20 mins immunoblot analysis; format: cell-based
Procedure, shortened: (§1)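 MCF-7 cells pretreated with inhibitor or vehicle, then stimulated with PMA or treated with DMSO vehicle. Lysates analysed by immunoblotting for eEF2 phosphorylation and other RSK biomarkers. Inhibitor concentrations were 100 μM or 25 μM.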

[4] = system: MCF7; assay: Decrease in cyclin D1 level in human PMA-stimulated MCF7 cells at 25 uM pretreated for 24 hrs prior to PMA addition measured after 20 mins by immunoblot analysis; format: functional, cell-based; procedure, shortened: as §1
[5] = system: MCF-10A; assay: Inhibition of human MCF10A cell proliferation assessed as decrease in ATP content after 48 hrs by CellTiter-GloTM assay; format: cell-based
Procedure, shortened: (§2)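 Compounds added at time 0 to MCF-7 or MCF-10A cells at various concentrations, 25 μM or lower. Proliferation read as ATP content after 48 h of treatment, expressed as fold proliferation as a percentage of vehicle-treated cells. n = 3 in quadruplicate, SD, Student's t test.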

[6] = target: T1, Ribosomal protein S6 kinase alpha-3; assay: Inhibition of RSK2 in human MCF7 cells assessed as reduction of PMA-induced decrease in EF2 kinase phosphorylation at 25 uM pretreated for 24 hrs prior to PMA addition measured after 20 mins by immunoblot analysis; format: cell-based; procedure, shortened: as §1
[7] = system: MCF7; assay: Inhibition of human MCF7 cell proliferation assessed as decrease in ATP content at 25 uM after 48 hrs by CellTiter-GloTM assay relative to SL0101; format: functional; conditions: MCF7, 48 h; procedure, shortened: as §2
[8] = target: T1, Ribosomal protein S6 kinase alpha-3; assay: Ratio of SL0101 IC50 to compound IC50 for recombinant RSK2 (unknown origin) expressed in baculovirus infected Sf9 cells by chemiluminescence analysis
[9] = system: MCF7; assay: Decrease in cyclin D1 level in human PMA-stimulated MCF7 cells at 100 uM pretreated for 2 hrs prior to PMA addition measured after 20 mins by immunoblot analysis; format: functional, cell-based; procedure, shortened: as §1
[10] = system: Plasma; assay: Cmax in CD1 mouse plasma at 2.5 mg/kg, ip; format: ADME, organism-based; set-up: dose 2.5 mg/kg, route intraperitoneal; conditions: in vivo
Procedure, shortened: (§3)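 Male CD-1 mice given a single dose, 1 mg/kg iv or 2.5 mg/kg ip, in 1:1:15 Cremophor:EtOH:phosphate-buffered saline carrier. Plasma concentrations measured. AUC extrapolated to infinity and normalized to dose in mg/kg. C0 is maximum plasma concentration extrapolated to t = 0. Cmax is the observed maximum plasma concentration.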

[11] = Half life in CD1 mouse at 1 mg/kg, iv; format: ADME, organism-based; set-up: dose 1 mg/kg, route intravenous; conditions: in vivo; procedure, shortened: as §3
[12] = Half life in CD1 mouse at 2.5 mg/kg, ip; format: ADME, organism-based; set-up: dose 2.5 mg/kg, route intraperitoneal; conditions: in vivo; procedure, shortened: as §3
[13] = Initial plasma concentration in CD1 mouse at 1 mg/kg, iv; format: ADME, organism-based; set-up: dose 1 mg/kg, route intravenous; procedure, shortened: as §3
[14] = system: Mus musculus; assay: Dose normalized AUC in CD1 mouse at 2.5 mg/kg, ip; format: ADME, organism-based; set-up: dose 2.5 mg/kg, route intraperitoneal; conditions: in vivo; procedure, shortened: as §3
[15] = system: Mus musculus; assay: Dose normalized AUC in CD1 mouse at 1 mg/kg, iv; format: ADME, organism-based; set-up: dose 1 mg/kg, route intravenous; conditions: in vivo; procedure, shortened: as §3
[16] = target: T1, Ribosomal protein S6 kinase alpha-3; conditions: MCF7, 100 uM
[17] = target: T1, Ribosomal protein S6 kinase alpha-3; conditions: MCF7, 100 uM; remark: listed apart in the source

Structure (SMILES): CCC[C@@H]1O[C@@H](Oc2c(-c3ccc(O)cc3)oc3cc(O)cc(O)c3c2=O)[C@H](OC(C)=O)[C@H](O)[C@H]1OC(C)=O
- logP [1]: 3.39
- IC50 [2]: 620 nM

Structure (SMILES): CCC[C@@H]1O[C@@H](Oc2c(-c3ccc(O)cc3)oc3cc(O)cc(O)c3c2=O)[C@H](O)[C@H](O)[C@H]1OC(C)=O
- logP [1]: 2.9
- IC50 [2]: 1500 nM

Structure (SMILES): CC(=O)O[C@@H]1[C@@H](OC(C)=O)[C@@H](O)[C@H](Oc2c(-c3ccc(O)cc3)oc3cc(O)cc(O)c3c2=O)O[C@H]1C
- inhibition [9]: Active
- logP [1]: 2.11
- Cmax [10]: 1851 ng/mL
- half-life [11]: 9 min
- half-life [12]: 24 min
- C0 [13]: 291 ng/mL
- AUC/dose [14]: 1023 ng·kg·h/mL/mg
- AUC/dose [15]: 38.7 ng·kg·h/mL/mg
- inhibition [16]: Active
- inhibition [17]: Active

Structure (SMILES): CCC[C@@H]1O[C@@H](Oc2c(-c3ccc(O)cc3)oc3cc(O)cc(O)c3c2=O)[C@H](O)[C@H](O)[C@H]1O
- logP [1]: 2.2

Structure (SMILES): CCC[C@@H]1O[C@@H](Oc2c(-c3ccc(O)cc3)oc3cc(O)cc(O)c3c2=O)[C@H](OC(C)=O)[C@H](OC(C)=O)[C@H]1OC(C)=O
- logP [1]: 3.87
- IC50 [2]: 1770 nM

Continued, in another order:

- inhibition [3]: Active
- inhibition [6]: Active
- logP [1]: 3.17
- Ratio IC50 [8]: > 40
Structure (SMILES): CCC[C@@H]1O[C@@H](Oc2c(-c3ccc(O)cc3)oc3cc(O)cc(O)c3c2=O)[C@H](O)[C@H](OC(C)=O)[C@H]1OC(C)=O
- inhibition [4]: Active
- Activity [5]: Non-toxic
- inhibition at 25 µM [7]: 50%

- logP [1]: 2.41
Structure (SMILES): CC(C)C[C@@H]1O[C@@H](Oc2c(-c3ccc(O)cc3)oc3cc(O)cc(O)c3c2=O)[C@H](O)[C@H](O)[C@H]1O

- logP [1]: 1.64
- IC50 [2]: 1510 nM
Structure (SMILES): CC[C@@H]1O[C@@H](Oc2c(-c3ccc(O)cc3)oc3cc(O)cc(O)c3c2=O)[C@H](O)[C@H](O)[C@H]1O
